Several values for one entry are separate records, joined by “and”; a condition that tells them apart may be missing. Identical values can stand only once.
What was measured:
Type in all cases: toxicity, cell-based
Fibroblast [1] = assay: Incucyte cell viability with human fibroblast; details: 10 µM, compound concentration 10 uM; further: filed as whole numbers so only -1 and 0 and 1 occur
U2OS = assay: Incucyte cell viability with U2OS; details: human, 10 µM, compound concentration 10 uM; further: filed as whole numbers so only -1 and 0 and 1 occur
Fibroblast [2] = assay: Multiplex assay against human fibroblast
Summary of the method: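 Compound was added to live cells that had been stained at seeding with Hoechst33342, BioTracker Green Microtubule Cytoskeleton Dye, MitoTracker Red and Annexin V Alexa Fluor 680, and imaging followed on a CQ1 microscope at 37°C and 5% CO2. CellPathfinder machine-learning gating divided cells into Hoechst high-intensity objects or normal cells, normal cells into healthy, pyknosed or fragmented nuclei, and pyknosed cells into mitotic or apoptotic. Tubulin, mitochondrial-mass and membrane-permeability phenotypes are per cents of healthy-nucleus cells.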

[3] = 0 h, replicate number 1, timepoint 0 hours
[4] = 6 h, replicate number 1, timepoint 6 hours
[5] = 12 h, replicate number 1, timepoint 12 hours
[6] = 18 h, replicate number 1, timepoint 18 hours
[7] = 24 h, replicate number 1, timepoint 24 hours
[8] = 12 h, 1 µM, compound concentration 1 uM, replicate 1
[9] = 12 h, 1 µM, compound concentration 1 uM, replicate 2
[10] = 12 h, 10 µM, compound concentration 10 uM, replicate 1
[11] = 12 h, 10 µM, compound concentration 10 uM, replicate 2
[12] = 24 h, 1 µM, compound concentration 1 uM, replicate 1
[13] = 24 h, 1 µM, compound concentration 1 uM, replicate 2
[14] = 24 h, 10 µM, compound concentration 10 uM, replicate 1
[15] = 24 h, 10 µM, compound concentration 10 uM, replicate 2
[16] = 48 h, 1 µM, compound concentration 1 uM, replicate 1
[17] = 48 h, 1 µM, compound concentration 1 uM, replicate 2
[18] = 48 h, 10 µM, compound concentration 10 uM, replicate 1
[19] = 48 h, 10 µM, compound concentration 10 uM, replicate 2

CS(=O)(=O)N1CCCC(NC(=O)[C@H](CCC2CCCCC2)NC(=O)c2ccc(CNC(=O)c3cnc4ccccn34)cc2)C1 (stereo partly specified) [SR-302]
Growth Rate (Fibroblast [1]; [3]): 0 | Growth Rate (Fibroblast [1]; [4]): 1 | Growth Rate (Fibroblast [1]; [5]): 0 | Growth Rate (Fibroblast [1]; [6]): 0 | Growth Rate (Fibroblast [1]; [7]): 0 | Growth Rate (U2OS; [3]): 0 | Growth Rate (U2OS; [4]): 1 | Growth Rate (U2OS; 6 h, replicate number 2, timepoint 6 hours): 0 | Growth Rate (U2OS; [5]): 0 | Growth Rate (U2OS; [6]): 0 | Growth Rate (U2OS; 18 h, replicate number 2, timepoint 18 hours): 1 | Growth Rate (U2OS; [7]): 0 | Population Apoptotic (%) (Fibroblast [2]; [8]): 63% [middle of 4 runs] | Population Fragmented Nuclei (%) (Fibroblast [2]; [8]): 16% and 17% and 20% | Population Healthy Nuclei (%) (Fibroblast [2]; [8]): 42% [middle of 4 runs] | Population Hoechst High Intensity Objects (%) (Fibroblast [2]; [8]): 15% [middle of 4 runs] | Population Membrane Permeable-Phenotype (%) (Fibroblast [2]; [8]): 31% and 23% | Population Mitochondria Different-Phenotype (%) (Fibroblast [2]; [8]): 10% [middle of 4 runs] | Population Mitotic Cells (%) (Fibroblast [2]; [8]): 42% [middle of 4 runs] | Population Normal (%) (Fibroblast [2]; [8]): 85% and 84% and 80% and 87% | Population Pyknosed Nuclei (%) (Fibroblast [2]; [8]): 55% and 40% and 41% | Population Apoptotic (%) (Fibroblast [2]; [9]): 40% and 33% and 20% | Population Healthy Nuclei (%) (Fibroblast [2]; [9]): 81% [middle of 4 runs] | Population Membrane Permeable-Phenotype (%) (Fibroblast [2]; [9]): 0% and 7% and 2% | Population Mitochondria Different-Phenotype (%) (Fibroblast [2]; [9]): 6% and 7% and 9% | Population Mitotic Cells (%) (Fibroblast [2]; [9]): 60% and 66% and 80% | Population Normal (%) (Fibroblast [2]; [9]): 75% and 93% and 83% and 97% | Population Pyknosed Nuclei (%) (Fibroblast [2]; [9]): 12% [middle of 4 runs] | Total Cell Count (Fibroblast [2]; [9]): 84 and 98 and 59 | Population Apoptotic (%) (Fibroblast [2]; [10]): 56% [middle of 4 runs] | Population Fragmented Nuclei (%) (Fibroblast [2]; [10]): 26% [middle of 4 runs] | Population Healthy Nuclei (%) (Fibroblast [2]; [10]): 20% and 32% and 52% | Population Hoechst High Intensity Objects (%) (Fibroblast [2]; [10]): 11% and 19% and 9% | Population Membrane Permeable-Phenotype (%) (Fibroblast [2]; [10]): 20% [middle of 4 runs] | Population Mitotic Cells (%) (Fibroblast [2]; [10]): 48% [middle of 4 runs] | Population Normal (%) (Fibroblast [2]; [10]): 88% and 80% and 91% | Population Pyknosed Nuclei (%) (Fibroblast [2]; [10]): 51% [middle of 4 runs] | Population Tubulin-Different-Phenotype (%) (Fibroblast [2]; [10]): 86% [middle of 4 runs] | Total Cell Count (Fibroblast [2]; [10]): 137 [middle of 4 runs] | Population Apoptotic (%) (Fibroblast [2]; [11]): 71% [middle of 4 runs] | Population Healthy Nuclei (%) (Fibroblast [2]; [11]): 34% and 80% and 83% | Population Membrane Permeable-Phenotype (%) (Fibroblast [2]; [11]): 18% and 23% and 11% | Population Normal (%) (Fibroblast [2]; [11]): 66% and 92% and 93% and 96% | Population Pyknosed Nuclei (%) (Fibroblast [2]; [11]): 17% and 7% and 9% | Population Tubulin-Different-Phenotype (%) (Fibroblast [2]; [11]): 91% [middle of 4 runs] | Total Cell Count (Fibroblast [2]; [11]): 77 [middle of 4 runs] | Population Apoptotic (%) (Fibroblast [2]; [12]): 72% [middle of 4 runs] | Population Fragmented Nuclei (%) (Fibroblast [2]; [12]): 25% [middle of 4 runs] | Population Healthy Nuclei (%) (Fibroblast [2]; [12]): 51% [middle of 4 runs] | Population Hoechst High Intensity Objects (%) (Fibroblast [2]; [12]): 17% [middle of 4 runs] | Population Mitochondria Different-Phenotype (%) (Fibroblast [2]; [12]): 7% [middle of 4 runs] | Population Mitotic Cells (%) (Fibroblast [2]; [12]): 40% [middle of 4 runs] | Population Normal (%) (Fibroblast [2]; [12]): 85% and 77% and 82% and 83% | Population Pyknosed Nuclei (%) (Fibroblast [2]; [12]): 28% [middle of 4 runs] | Population Membrane Permeable-Phenotype (%) (Fibroblast [2]; [13]): 0% and 5% and 1% | Population Mitochondria Different-Phenotype (%) (Fibroblast [2]; [13]): 6% and 8% and 4% | Population Mitotic Cells (%) (Fibroblast [2]; [13]): 66% [middle of 4 runs] | Population Normal (%) (Fibroblast [2]; [13]): 76% and 95% | Total Cell Count (Fibroblast [2]; [13]): 97 [middle of 4 runs] | Population Apoptotic (%) (Fibroblast [2]; [14]): 57% [middle of 4 runs] | Population Fragmented Nuclei (%) (Fibroblast [2]; [14]): 24% [middle of 4 runs] | Population Healthy Nuclei (%) (Fibroblast [2]; [14]): 37% and 27% and 59% | Population Hoechst High Intensity Objects (%) (Fibroblast [2]; [14]): 10% [middle of 4 runs] | Population Mitotic Cells (%) (Fibroblast [2]; [14]): 51% [middle of 4 runs] | Population Normal (%) (Fibroblast [2]; [14]): 100% and 89% and 80% and 92% | Population Pyknosed Nuclei (%) (Fibroblast [2]; [14]): 51% [middle of 4 runs] | Population Tubulin-Different-Phenotype (%) (Fibroblast [2]; [14]): 82% [middle of 4 runs] | Population Apoptotic (%) (Fibroblast [2]; [15]): 55% [middle of 4 runs] | Population Membrane Permeable-Phenotype (%) (Fibroblast [2]; [15]): 16% [middle of 4 runs] | Population Mitochondria Different-Phenotype (%) (Fibroblast [2]; [15]): 75% [middle of 4 runs] | Population Mitotic Cells (%) (Fibroblast [2]; [15]): 45% [middle of 4 runs] | Population Normal (%) (Fibroblast [2]; [15]): 62% and 88% and 95% and 94% | Population Pyknosed Nuclei (%) (Fibroblast [2]; [15]): 24% and 15% and 13% | Population Tubulin-Different-Phenotype (%) (Fibroblast [2]; [15]): 72% [middle of 4 runs] | Total Cell Count (Fibroblast [2]; [15]): 88 [middle of 4 runs] | Population Apoptotic (%) (Fibroblast [2]; [16]): 58% and 70% and 55% | Population Fragmented Nuclei (%) (Fibroblast [2]; [16]): 42% and 31% and 22% | Population Healthy Nuclei (%) (Fibroblast [2]; [16]): 40% and 46% and 52% | Population Hoechst High Intensity Objects (%) (Fibroblast [2]; [16]): 18% and 24% and 20% | Population Membrane Permeable-Phenotype (%) (Fibroblast [2]; [16]): 14% and 36% and 20% | Population Mitochondria Different-Phenotype (%) (Fibroblast [2]; [16]): 7% and 13% and 5% | Population Mitotic Cells (%) (Fibroblast [2]; [16]): 41% and 30% and 44% | Population Normal (%) (Fibroblast [2]; [16]): 81% and 75% and 79% | Population Pyknosed Nuclei (%) (Fibroblast [2]; [16]): 17% and 21% and 24% | Population Tubulin-Different-Phenotype (%) (Fibroblast [2]; [16]): 42% and 59% and 28% | Total Cell Count (Fibroblast [2]; [16]): 86 and 62 and 93 | Population Fragmented Nuclei (%) (Fibroblast [2]; [17]): 19% and 14% and 23% | Population Healthy Nuclei (%) (Fibroblast [2]; [17]): 79% and 82% and 72% | Population Hoechst High Intensity Objects (%) (Fibroblast [2]; [17]): 13% and 8% and 15% | Population Membrane Permeable-Phenotype (%) (Fibroblast [2]; [17]): 9% and 7% | Population Mitochondria Different-Phenotype (%) (Fibroblast [2]; [17]): 0% and 4% | Population Normal (%) (Fibroblast [2]; [17]): 86% and 91% and 84% | Total Cell Count (Fibroblast [2]; [17]): 105 and 83 and 107 | Population Apoptotic (%) (Fibroblast [2]; [18]): 53% and 87% and 50% | Population Fragmented Nuclei (%) (Fibroblast [2]; [18]): 31% and 64% and 30% | Population Healthy Nuclei (%) (Fibroblast [2]; [18]): 47% and 22% and 30% | Population Hoechst High Intensity Objects (%) (Fibroblast [2]; [18]): 27% and 36% and 28% | Population Mitochondria Different-Phenotype (%) (Fibroblast [2]; [18]): 33% and 50% and 53% | Population Normal (%) (Fibroblast [2]; [18]): 72% and 63% and 71% | Population Tubulin-Different-Phenotype (%) (Fibroblast [2]; [18]): 70% and 64% and 92% | Total Cell Count (Fibroblast [2]; [18]): 87 and 97 and 118 | Population Apoptotic (%) (Fibroblast [2]; [19]): 66% and 44% | Population Fragmented Nuclei (%) (Fibroblast [2]; [19]): 35% and 26% and 27% | Population Healthy Nuclei (%) (Fibroblast [2]; [19]): 60% and 65% and 62% | Population Membrane Permeable-Phenotype (%) (Fibroblast [2]; [19]): 7% and 5% | Population Mitochondria Different-Phenotype (%) (Fibroblast [2]; [19]): 37% and 45% | Population Mitotic Cells (%) (Fibroblast [2]; [19]): 33% and 55% | Population Normal (%) (Fibroblast [2]; [19]): 98% and 90% | Population Pyknosed Nuclei (%) (Fibroblast [2]; [19]): 4% and 7% and 10% | Population Tubulin-Different-Phenotype (%) (Fibroblast [2]; [19]): 91% and 93% and 96% | Total Cell Count (Fibroblast [2]; [19]): 133 and 139

From ChEMBL document CHEMBL4689842, “EUbOPEN Chemogenomics Library wave 1” (2021)
